Experimental data gathered from unrelated publications.
Lines come from different studies, so protocols differ.
Chrna7: Neuronal acetylcholine receptor subunit alpha-7 (Chrna7, Rattus norvegicus, UniProt Q05941)
ache: Acetylcholinesterase (ache, Electrophorus electricus, UniProt O42275)

SMILES	target	effect on	mode	technique	setting	IC50
COc1ccc2[nH]c3c(c2c1)CCN(C)CC3	Chrna7	ion current	antagonist	two-electrode voltage clamp	oocytes	11.4 µM
C#CCN(C)CCCCCCCCOc1cccc(CN(C)c2c3c(nc4ccc(C)cc24)CCCC3)c1	ache	enzyme activity	inhibitor	Ellman		32.2 µM
CNC(=O)c1ccc(-c2cnn3ccc(C(=O)N(C)c4ccc(Cl)c(C(=O)OC)c4)cc23)cc1	Tyrosine-protein kinase receptor UFO (AXL, Homo sapiens, UniProt P30530)	enzyme activity	inhibitor			> 30 µM
CC(C)C[C@H](NC(=O)[C@H]1O[C@@H]1C(=O)O)C(=O)NCCCCN=C(N)N	Pro-cathepsin H (Homo sapiens, UniProt P09668)	enzyme activity	inhibitor			0.025 µM
C#CCN(C)CCCOc1cccc(CN(C)c2c3c(nc4ccc(C)cc24)CCCC3)c1	ache	enzyme activity	inhibitor	Ellman		5.36 µM
CCCCCCCCCC(=O)N[C@@H](CCCN=C(N)N)C(=O)N[C@H](C(=O)N[C@@H](CCCCN)C(=O)N[C@@H](CCCN=C(N)N)C(=O)CCl)C(C)C	Furin (FURIN, Homo sapiens, UniProt P09958)	enzyme activity	inhibitor			0.00134 µM
CNC(=O)c1ccc(-c2cnn3ccc(C(=O)N(C)c4ccc(Cl)c(C(=O)O)c4)cc23)cc1	Ephrin type-A receptor 4 (EPHA4, Homo sapiens, UniProt P54764)	enzyme activity	inhibitor			> 30 µM
COc1ccc2c3c([nH]c2c1)CCN(C)CC3	Chrna7	ion current	antagonist	two-electrode voltage clamp	oocytes	10.2 µM
